Reference: ChEMBL document CHEMBL5143713, “Multitarget, Selective Compound Design Yields Potent Inhibitors of a Kinetoplastid Pteridine Reductase 1” (J Med Chem, 2022)

What was measured:
[1] = target: T1, Pteridine reductase, putative (Trypanosoma brucei, UniProt Q581W1); assay: Inhibition of recombinant Trypanosoma brucei PTR1 expressed in Escherichia coli BL21 (DE3) cells using H2B as substrate in presence of cytochrome c and NADPH by envision multilabel reader
T1 sequence (Q581W1 whole entry): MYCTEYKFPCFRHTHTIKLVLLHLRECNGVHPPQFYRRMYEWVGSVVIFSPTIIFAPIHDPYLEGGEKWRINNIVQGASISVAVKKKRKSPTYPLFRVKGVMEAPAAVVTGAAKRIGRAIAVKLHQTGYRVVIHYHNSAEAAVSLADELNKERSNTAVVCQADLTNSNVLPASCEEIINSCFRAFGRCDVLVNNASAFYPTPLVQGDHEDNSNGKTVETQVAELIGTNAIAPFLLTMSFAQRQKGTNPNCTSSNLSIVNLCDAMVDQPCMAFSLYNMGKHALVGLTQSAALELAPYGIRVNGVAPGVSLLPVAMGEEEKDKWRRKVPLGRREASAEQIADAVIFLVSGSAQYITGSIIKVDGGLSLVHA

[2] = target: CYP3A4 (Homo sapiens, UniProt P08684); assay: Inhibition of CYP3A4 (unknown origin) expressed in baculovirus-infected insect cells at 10 uM using CYP/Luciferin as substrate incubated for 30 mins in presence of NADPH by luminescence based analysis relative to control; type: ADME; settings: probe CYP/Luciferin
Sequence of CYP3A4 (P08684 whole entry, canonical isoform): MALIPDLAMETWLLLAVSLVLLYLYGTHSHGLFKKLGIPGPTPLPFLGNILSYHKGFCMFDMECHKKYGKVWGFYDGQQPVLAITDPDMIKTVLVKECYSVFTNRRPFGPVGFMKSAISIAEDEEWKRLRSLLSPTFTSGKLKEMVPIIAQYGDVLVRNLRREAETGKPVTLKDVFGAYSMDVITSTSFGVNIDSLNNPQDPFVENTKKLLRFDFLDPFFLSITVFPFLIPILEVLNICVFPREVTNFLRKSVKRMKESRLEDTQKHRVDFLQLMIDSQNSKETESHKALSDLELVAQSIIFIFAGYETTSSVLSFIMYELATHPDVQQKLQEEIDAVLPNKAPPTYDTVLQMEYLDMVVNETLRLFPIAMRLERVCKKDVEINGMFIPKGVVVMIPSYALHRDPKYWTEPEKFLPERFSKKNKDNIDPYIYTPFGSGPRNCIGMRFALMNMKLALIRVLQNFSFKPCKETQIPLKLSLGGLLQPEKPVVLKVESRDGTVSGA
In short: (§1)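 Tested at 10 μM using microsomal preparations of each CYP isoform from baculovirus-infected insect cells on a luminescent P450-Glo platform. The enzyme acts on its substrate to give light, and a fall in luminescence indicates inhibition.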

[3] = system: Trypanosoma brucei brucei; assay: Antitrypanosomal activity against bloodstream form of Trypanosoma brucei brucei Lister 427 assessed as parasite growth inhibition at 10 uM incubated for 72 hrs by resazurin dye based analysis relative to control; type: functional
[4] = target: Bifunctional dihydrofolate reductase-thymidylate synthase (Trypanosoma brucei brucei, UniProt Q27783); assay: Inhibition of recombinant Trypanosoma brucei DHFR-TS expressed in Escherichia coli BL21 (DE3) cells using dihydrofolate as substrate in presence of NADPH by spectrophotometric analysis
Sequence of Bifunctional dihydrofolate reductase-thymidylate synthase (Trypanosoma brucei brucei, UniProt Q27783) (Q27783 whole entry): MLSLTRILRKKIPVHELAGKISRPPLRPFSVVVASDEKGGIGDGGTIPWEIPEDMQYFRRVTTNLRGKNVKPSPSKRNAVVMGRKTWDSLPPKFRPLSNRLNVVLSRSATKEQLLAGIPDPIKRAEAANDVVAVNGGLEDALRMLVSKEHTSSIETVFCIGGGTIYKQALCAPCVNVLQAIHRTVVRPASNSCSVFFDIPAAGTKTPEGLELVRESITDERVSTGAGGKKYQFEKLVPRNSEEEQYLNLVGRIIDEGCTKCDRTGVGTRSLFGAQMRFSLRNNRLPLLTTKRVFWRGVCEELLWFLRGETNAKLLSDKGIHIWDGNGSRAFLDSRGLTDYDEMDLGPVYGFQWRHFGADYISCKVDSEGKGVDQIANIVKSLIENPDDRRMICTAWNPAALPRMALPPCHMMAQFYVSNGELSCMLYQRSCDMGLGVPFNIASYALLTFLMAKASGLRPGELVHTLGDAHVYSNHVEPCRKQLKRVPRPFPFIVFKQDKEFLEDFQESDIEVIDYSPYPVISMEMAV

[5] = target: T2, Pteridine reductase 1 (Leishmania major, UniProt Q01782); assay: Inhibition of recombinant Leishmania major PTR1 expressed in Escherichia coli BL21 (DE3) cells using H2B as substrate in presence of cytochrome c and NADPH by envision multilabel reader
T2 sequence (Q01782 whole entry): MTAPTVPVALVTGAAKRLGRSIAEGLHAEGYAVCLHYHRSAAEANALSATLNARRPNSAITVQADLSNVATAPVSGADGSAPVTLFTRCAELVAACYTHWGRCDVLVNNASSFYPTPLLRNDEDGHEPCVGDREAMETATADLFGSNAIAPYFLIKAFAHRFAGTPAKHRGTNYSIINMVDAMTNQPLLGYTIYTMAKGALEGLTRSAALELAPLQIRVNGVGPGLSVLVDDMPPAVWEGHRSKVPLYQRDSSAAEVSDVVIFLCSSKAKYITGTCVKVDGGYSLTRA

[6] = target: Bifunctional dihydrofolate reductase-thymidylate synthase (Leishmania major, UniProt P07382); assay: Inhibition of recombinant Leishmania major DHFR-TS expressed in Escherichia coli BL21 (DE3) cells using dihydrofolate as substrate in presence of NADPH by spectrophotometric analysis
Sequence of Bifunctional dihydrofolate reductase-thymidylate synthase (Leishmania major, UniProt P07382) (P07382 whole entry): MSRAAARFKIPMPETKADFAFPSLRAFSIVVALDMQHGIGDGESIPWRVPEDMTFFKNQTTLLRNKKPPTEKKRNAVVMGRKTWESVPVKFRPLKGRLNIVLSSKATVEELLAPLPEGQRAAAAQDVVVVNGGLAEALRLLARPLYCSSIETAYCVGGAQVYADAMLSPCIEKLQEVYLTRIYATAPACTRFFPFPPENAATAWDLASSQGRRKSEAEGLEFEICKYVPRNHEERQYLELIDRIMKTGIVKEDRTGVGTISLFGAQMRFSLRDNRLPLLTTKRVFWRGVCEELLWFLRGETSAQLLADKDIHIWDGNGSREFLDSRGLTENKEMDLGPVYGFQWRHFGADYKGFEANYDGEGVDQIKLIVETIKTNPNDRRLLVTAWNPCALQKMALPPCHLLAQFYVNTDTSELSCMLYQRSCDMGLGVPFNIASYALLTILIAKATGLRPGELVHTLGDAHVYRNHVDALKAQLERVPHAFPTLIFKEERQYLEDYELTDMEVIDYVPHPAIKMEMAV

[7] = system: Trypanosoma brucei brucei; assay: Antitrypanosomal activity against bloodstream form of Trypanosoma brucei brucei Lister 427 assessed as parasite growth inhibition incubated for 72 hrs by resazurin dye based analysis; type: functional, organism-based; settings: Lister 427, 72 h
[8] = target: T3, CYP1A2 (Homo sapiens, UniProt P05177); assay: Inhibition of CYP1A2 (unknown origin) expressed in baculovirus-infected insect cells at 10 uM using CYP/Luciferin as substrate incubated for 30 mins in presence of NADPH by luminescence based analysis relative to control; type: ADME; settings: probe CYP/Luciferin; in short: as §1
T3 sequence (P05177 whole entry): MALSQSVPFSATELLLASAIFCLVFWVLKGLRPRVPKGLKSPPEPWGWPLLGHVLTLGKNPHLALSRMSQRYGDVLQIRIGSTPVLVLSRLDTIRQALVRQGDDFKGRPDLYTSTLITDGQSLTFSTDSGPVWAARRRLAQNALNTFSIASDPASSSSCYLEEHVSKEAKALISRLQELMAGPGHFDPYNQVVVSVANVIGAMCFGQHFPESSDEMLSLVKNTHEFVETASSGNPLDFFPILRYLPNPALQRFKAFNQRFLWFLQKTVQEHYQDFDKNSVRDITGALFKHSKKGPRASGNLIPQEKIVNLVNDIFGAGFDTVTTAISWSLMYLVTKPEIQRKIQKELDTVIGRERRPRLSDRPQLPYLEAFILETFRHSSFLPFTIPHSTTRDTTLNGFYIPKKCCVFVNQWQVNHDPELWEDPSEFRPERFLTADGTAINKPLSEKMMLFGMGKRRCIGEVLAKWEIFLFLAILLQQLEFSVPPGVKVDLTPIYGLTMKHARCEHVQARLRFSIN

[9] = (§2) Cytotoxicity against human THP-1 derived macrophages by colorimetric MTT assay; type: toxicity, cell-based, Macrophage; settings: THP-1 derived macrophages
In short: (§3)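 CC50 from at least three independent MTT colorimetric cytotoxicity runs on THP-1-derived macrophages. Selectivity index is CC50 (or lower CC50 interval estimate) divided by antiparasitic EC50.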

[10] = system: 786-0; assay: Mitochondrial toxicity in human 786-0 cells at 10 uM incubated with compound for 6 hrs followed by incubation with MitoTracker Red chloromethyl-X-rosamine dye for 45 mins by imaging analysis relative to control; type: cell-based; settings: 786-0, 6 h
In short: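 Tested at 10 μM. 786-O cells kept in RPMI-1640 with 2 mM glutamine, 10% FCS, streptomycin 100 μg/mL and penicillin G 100 U/mL. Mitochondrial toxicity read as MitoTracker Red (chloromethyl-X-rosamine) uptake by high-content imaging.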

[11] = system: A549; assay: Cytotoxicity against human A549 cells at 10 uM measured after 48 hrs by Celltiter-Glo assay relative to control; type: toxicity, cell-based; settings: a549, 48 h
In short: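 Tested at 10 μM. A549 cells grown in DMEM with 10% FCS, streptomycin 100 μg/mL and penicillin G 100 U/mL. Viability read as cellular ATP by CellTiter-Glo luminescence.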

[12] = system: Macrophage; assay: as §2; type: toxicity, cell-based; settings: macrophage; in short: as §3
[13] = target: CYP2D6 (Homo sapiens, UniProt P10635); assay: Inhibition of CYP2D6 (unknown origin) expressed in baculovirus-infected insect cells at 10 uM using CYP/Luciferin as substrate incubated for 30 mins in presence of NADPH by luminescence based analysis relative to control; type: ADME; settings: probe CYP/Luciferin; in short: as §1
Sequence of CYP2D6 (P10635 whole entry): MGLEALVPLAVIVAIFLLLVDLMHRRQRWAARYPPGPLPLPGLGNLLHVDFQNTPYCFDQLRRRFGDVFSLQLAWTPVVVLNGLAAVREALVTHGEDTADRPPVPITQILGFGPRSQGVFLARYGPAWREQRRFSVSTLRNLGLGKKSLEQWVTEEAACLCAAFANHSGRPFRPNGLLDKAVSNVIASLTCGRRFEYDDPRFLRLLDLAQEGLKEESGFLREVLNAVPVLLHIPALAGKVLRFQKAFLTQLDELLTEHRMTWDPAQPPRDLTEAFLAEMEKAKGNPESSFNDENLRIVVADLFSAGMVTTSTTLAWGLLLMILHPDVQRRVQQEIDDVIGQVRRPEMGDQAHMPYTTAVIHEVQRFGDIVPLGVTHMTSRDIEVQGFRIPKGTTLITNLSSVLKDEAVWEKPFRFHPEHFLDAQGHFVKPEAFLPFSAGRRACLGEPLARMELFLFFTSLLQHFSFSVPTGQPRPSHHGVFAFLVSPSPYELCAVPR

[14] = target: T4, Dihydrofolate reductase (Homo sapiens, UniProt P00374); assay: Inhibition of recombinant human DHFR expressed in Escherichia coli BL21 (DE3) cells using dihydrofolate as substrate in presence of NADPH by spectrophotometric analysis; type: toxicity
T4 sequence (P00374 whole entry): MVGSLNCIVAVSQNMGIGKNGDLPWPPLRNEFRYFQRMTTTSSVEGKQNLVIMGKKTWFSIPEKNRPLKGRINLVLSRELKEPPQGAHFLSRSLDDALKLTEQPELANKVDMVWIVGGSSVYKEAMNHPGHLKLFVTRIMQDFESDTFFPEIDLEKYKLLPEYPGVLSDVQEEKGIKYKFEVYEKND

[15] = target: CYP2C19 (Homo sapiens, UniProt P33261); assay: Inhibition of CYP2C19 (unknown origin) expressed in baculovirus-infected insect cells at 10 uM using CYP/Luciferin as substrate incubated for 30 mins in presence of NADPH by luminescence based analysis relative to control; type: ADME; settings: probe CYP/Luciferin; in short: as §1
Sequence of CYP2C19 (P33261 whole entry): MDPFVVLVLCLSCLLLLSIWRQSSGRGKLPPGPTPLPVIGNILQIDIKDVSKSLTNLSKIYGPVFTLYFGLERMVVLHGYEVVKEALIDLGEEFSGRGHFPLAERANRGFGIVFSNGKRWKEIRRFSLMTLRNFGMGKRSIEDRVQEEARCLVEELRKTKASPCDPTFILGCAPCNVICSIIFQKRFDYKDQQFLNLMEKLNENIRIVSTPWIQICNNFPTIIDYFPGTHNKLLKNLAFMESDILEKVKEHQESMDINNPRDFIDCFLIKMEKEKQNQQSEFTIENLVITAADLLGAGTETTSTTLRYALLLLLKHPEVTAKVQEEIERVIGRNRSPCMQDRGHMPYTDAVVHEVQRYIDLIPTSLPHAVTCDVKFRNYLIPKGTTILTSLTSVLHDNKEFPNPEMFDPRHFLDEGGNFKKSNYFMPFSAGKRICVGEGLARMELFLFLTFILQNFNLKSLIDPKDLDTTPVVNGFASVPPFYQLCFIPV

[16] = system: human DHFR versus Leishmania major PTR1; assay: Selectivity index, ratio of IC50 for human DHFR to IC50 for Leishmania major PTR1; type: toxicity; settings: read-out: Ratio IC50
[17] = system: human DHFR versus Leishmania major DHFR; assay: Selectivity index, ratio of IC50 for human DHFR to IC50 for Leishmania major DHFR; type: toxicity; settings: read-out: Ratio IC50
[18] = system: human DHFR versus Trypanosoma brucei DHFR; assay: Selectivity index, ratio of IC50 for human DHFR to IC50 for Trypanosoma brucei DHFR; type: toxicity; settings: read-out: Ratio IC50
[19] = system: human DHFR versus Trypanosoma brucei PTR1; assay: Selectivity index, ratio of IC50 for human DHFR to IC50 for Trypanosoma brucei PTR1; type: toxicity; settings: read-out: Ratio IC50
[20] = target: CYP2C9 (Homo sapiens, UniProt P11712); assay: Inhibition of CYP2C9 (unknown origin) expressed in baculovirus-infected insect cells at 10 uM using CYP/Luciferin as substrate incubated for 30 mins in presence of NADPH by luminescence based analysis relative to control; type: ADME; settings: probe CYP/Luciferin; in short: as §1
Sequence of CYP2C9 (P11712 whole entry): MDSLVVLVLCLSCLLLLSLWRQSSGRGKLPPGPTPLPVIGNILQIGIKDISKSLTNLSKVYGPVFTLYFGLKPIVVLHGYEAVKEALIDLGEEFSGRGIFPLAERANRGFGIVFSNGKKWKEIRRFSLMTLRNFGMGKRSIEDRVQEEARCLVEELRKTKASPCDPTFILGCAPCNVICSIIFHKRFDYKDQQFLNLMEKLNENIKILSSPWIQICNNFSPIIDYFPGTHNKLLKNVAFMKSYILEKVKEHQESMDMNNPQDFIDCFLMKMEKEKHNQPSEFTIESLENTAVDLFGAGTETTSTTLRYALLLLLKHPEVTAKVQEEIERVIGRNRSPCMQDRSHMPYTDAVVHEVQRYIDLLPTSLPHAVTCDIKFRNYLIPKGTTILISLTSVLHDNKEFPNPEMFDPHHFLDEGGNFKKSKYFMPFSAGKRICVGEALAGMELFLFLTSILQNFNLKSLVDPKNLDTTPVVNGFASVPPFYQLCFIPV

[21] = target: Voltage-gated inwardly rectifying potassium channel KCNH2 (Homo sapiens, UniProt Q12809); assay: Inhibition of hERG potassium channel at 10 uM by fluorescence polarization assay relative to control; type: toxicity
Sequence of Voltage-gated inwardly rectifying potassium channel KCNH2 (Q12809 whole entry): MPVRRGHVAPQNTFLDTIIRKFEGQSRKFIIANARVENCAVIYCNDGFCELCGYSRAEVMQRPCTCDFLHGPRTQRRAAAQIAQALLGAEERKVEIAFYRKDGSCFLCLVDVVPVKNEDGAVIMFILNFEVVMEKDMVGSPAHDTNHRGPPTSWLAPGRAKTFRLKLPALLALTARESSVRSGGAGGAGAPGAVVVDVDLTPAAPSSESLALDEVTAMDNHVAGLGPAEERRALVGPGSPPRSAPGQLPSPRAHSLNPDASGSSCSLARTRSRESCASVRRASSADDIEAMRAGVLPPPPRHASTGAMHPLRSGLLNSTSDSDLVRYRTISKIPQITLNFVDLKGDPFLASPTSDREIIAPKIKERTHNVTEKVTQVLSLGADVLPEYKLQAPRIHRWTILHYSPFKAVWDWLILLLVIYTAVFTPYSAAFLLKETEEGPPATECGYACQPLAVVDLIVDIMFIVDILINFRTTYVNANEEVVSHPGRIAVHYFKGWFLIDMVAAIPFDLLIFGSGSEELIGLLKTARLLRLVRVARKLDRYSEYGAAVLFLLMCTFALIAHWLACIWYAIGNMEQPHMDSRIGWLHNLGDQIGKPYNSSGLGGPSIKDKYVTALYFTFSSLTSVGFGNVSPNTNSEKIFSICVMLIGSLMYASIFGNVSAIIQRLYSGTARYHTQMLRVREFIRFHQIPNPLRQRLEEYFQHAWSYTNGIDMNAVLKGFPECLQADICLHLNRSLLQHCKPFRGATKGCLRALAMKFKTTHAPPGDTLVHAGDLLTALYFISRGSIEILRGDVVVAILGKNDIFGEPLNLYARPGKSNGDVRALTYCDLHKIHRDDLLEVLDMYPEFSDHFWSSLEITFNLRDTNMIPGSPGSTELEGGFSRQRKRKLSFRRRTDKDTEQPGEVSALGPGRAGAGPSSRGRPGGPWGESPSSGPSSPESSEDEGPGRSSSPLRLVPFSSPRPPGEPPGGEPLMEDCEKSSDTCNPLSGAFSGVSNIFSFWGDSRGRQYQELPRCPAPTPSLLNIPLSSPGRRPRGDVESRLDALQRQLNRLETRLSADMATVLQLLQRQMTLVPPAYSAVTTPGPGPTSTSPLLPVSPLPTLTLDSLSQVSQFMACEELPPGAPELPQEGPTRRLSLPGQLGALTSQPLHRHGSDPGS
In short: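 Tested at 10 μM. Fluorescence polarization readout using a hERG-containing membrane fraction and a red fluorescent high-affinity hERG tracer. Displacement of the tracer by the compound is measured.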

NC(=O)C1CCCN1C(=O)Cc1ccc(N(CCCO)Cc2cnc3nc(N)nc(N)c3n2)cc1 (stereo unspecified)
IC50 [1]: 4 nM | inhibition at 0.5 h, 10 µM [2]: 0% | inhibition at 10 µM [3]: 23% | IC50 [4]: 590 nM | IC50 [5]: 170 nM | IC50 [6]: 890 nM

COc1ccc(Oc2ccc(CN(C)Cc3cnc4nc(N)nc(N)c4n3)cc2)cc1
EC50 [7]: 1300 nM | inhibition at 0.5 h, 10 µM [8]: 9% | IC50 [1]: 150 nM | CC50 [9]: 12500 nM | Activity [10]: 1% | inhibition at 10 µM [3]: 100% | Activity [11]: 15% | IC50 [5]: 450 nM

CCN(Cc1cnc2nc(N)nc(N)c2n1)c1ccc(C(=O)c2ccccc2)cc1
EC50 [7]: 660 nM | IC50 [1]: < 0.1 nM | CC50 [9]: 25000 nM | Activity [10]: 0% | inhibition at 10 µM [3]: 78% | IC50 [4]: 340 nM | Activity [11]: 0% | IC50 [5]: 50 nM | IC50 [6]: 230 nM

N=C(N)c1ccc(OCCCCCOc2ccc(C(=N)N)cc2)cc1 [PENTAMIDINE]
CC50 [12]: 10000 nM

COC(=O)C1CCN(C(=O)c2ccc(N(CCO)Cc3cnc4nc(N)nc(N)c4n3)cc2)CC1
inhibition at 0.5 h, 10 µM [13]: 0% | IC50 [1]: 200 nM | Activity [10]: 0% | IC50 [4]: 1260 nM | Activity [11]: 100% | IC50 [6]: 1210 nM

COC(=O)C1CCN(C(=O)Cc2ccc(NCc3cnc4nc(N)nc(N)c4n3)cc2)CC1
IC50 [14]: 35000 nM | inhibition at 0.5 h, 10 µM [8]: 12% | IC50 [1]: 140 nM | inhibition at 0.5 h, 10 µM [15]: 12% | selectivity ratio [16]: 31 | Activity [10]: 0% | selectivity ratio [17]: 41 | selectivity ratio [18]: 56 | IC50 [4]: 620 nM | selectivity ratio [19]: 250 | Activity [11]: 100% | IC50 [5]: 1140 nM | IC50 [6]: 850 nM

COc1ccc(Oc2ccc(CNCc3cnc4nc(N)nc(N)c4n3)cc2)cc1
IC50 [1]: 520 nM | inhibition at 0.5 h, 10 µM [2]: 33% | selectivity ratio [16]: 385 | Activity [10]: 0% | selectivity ratio [17]: 1 | selectivity ratio [18]: 1 | selectivity ratio [19]: 192 | IC50 [5]: 260 nM

Nc1nc(N)c2nc(CNc3ccc(C(=O)c4ccccc4)cc3)cnc2n1
IC50 [14]: 6020 nM | IC50 [1]: 1 nM | inhibition at 0.5 h, 10 µM [2]: 17% | selectivity ratio [16]: 201 | Activity [10]: 10% | selectivity ratio [17]: 2 | selectivity ratio [18]: 6 | IC50 [4]: 990 nM | selectivity ratio [19]: 6020 | IC50 [5]: 30 nM | IC50 [6]: 3260 nM

COC(=O)C1CCN(C(=O)c2ccc(N(CCCO)Cc3cnc4nc(N)nc(N)c4n3)cc2)CC1
IC50 [14]: 15000 nM | IC50 [1]: 30 nM | selectivity ratio [16]: 68 | Activity [10]: 0% | selectivity ratio [17]: 20 | selectivity ratio [18]: 35 | IC50 [4]: 430 nM | selectivity ratio [19]: 500 | inhibition at 0.5 h, 10 µM [20]: 17% | Activity [11]: 100% | IC50 [5]: 220 nM | IC50 [6]: 760 nM

COC(=O)C1CCN(C(=O)c2ccc(N(Cc3ccccc3)Cc3cnc4nc(N)nc(N)c4n3)cc2)CC1
IC50 [14]: 73000 nM | IC50 [1]: < 0.1 nM | inhibition (INH) [21]: 45% | selectivity ratio [16]: 3650 | Activity [10]: 0% | selectivity ratio [17]: 80 | selectivity ratio [18]: 61 | IC50 [4]: 1200 nM | selectivity ratio [19]: > 730000 | Activity [11]: 100% | IC50 [5]: 20 nM | IC50 [6]: 910 nM
